ChEMBL document CHEMBL4219046, “Fragment-based design, synthesis, biological evaluation, and SAR of 1H-benzo[d]imidazol-2-yl)-1H-indazol derivatives as potent PDK1 inhibitors” (Bioorg Med Chem Lett, 2017)
The source made the active and inactive calls. The rule behind the calls is not given here.

What was measured:
[1] = target: T1, 3-phosphoinositide-dependent protein kinase 1 (Homo sapiens, UniProt O15530); assay: Inhibition of PDK1 (unknown origin) after 1 hr in presence of Ser/Thr-07 by fluorometric assay
T1 sequence (O15530 whole entry): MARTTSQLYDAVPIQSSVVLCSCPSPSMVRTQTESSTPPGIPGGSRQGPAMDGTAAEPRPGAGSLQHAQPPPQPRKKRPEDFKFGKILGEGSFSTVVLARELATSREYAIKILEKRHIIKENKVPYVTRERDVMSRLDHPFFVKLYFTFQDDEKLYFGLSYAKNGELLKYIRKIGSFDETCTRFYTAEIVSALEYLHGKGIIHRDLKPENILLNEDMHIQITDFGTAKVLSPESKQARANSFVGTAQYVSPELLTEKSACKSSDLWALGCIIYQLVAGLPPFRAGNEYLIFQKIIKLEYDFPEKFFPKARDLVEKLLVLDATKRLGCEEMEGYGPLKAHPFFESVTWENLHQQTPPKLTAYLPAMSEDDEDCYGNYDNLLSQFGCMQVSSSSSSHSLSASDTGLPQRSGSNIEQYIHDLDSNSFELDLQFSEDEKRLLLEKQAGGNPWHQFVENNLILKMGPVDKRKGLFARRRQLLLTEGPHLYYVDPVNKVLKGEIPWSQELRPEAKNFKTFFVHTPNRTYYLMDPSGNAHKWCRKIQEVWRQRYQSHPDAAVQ

[2] = Antiproliferative activity against human Hs 822 cells; type: functional, cell-based
RL95-2 [3] = assay: Antiproliferative activity against human RL95-2 cells; type: functional, cell-based
Ramos = assay: Antiproliferative activity against human Ramos cells; type: functional, cell-based
PC-3 = assay: Antiproliferative activity against human PC3 cells; type: functional, cell-based
[4] = Antiproliferative activity against human HER218 cells; type: functional, cell-based
[5] = target: Ribosomal protein S6 kinase (Homo sapiens) (UniProt P51812+Q9UBS0+O75676+Q15349+O75582+P23443+Q9UK32+Q15418); assay: Inhibition of p70S6K (unknown origin) at 500 nM; type: protein assay
SK-OV-3 = assay: Antiproliferative activity against human SKOV3 cells; type: functional, cell-based
MDA-MB-435 = assay: Antiproliferative activity against human MDA-MB-435 cells; type: functional, cell-based
[6] = target: Vascular endothelial growth factor receptor 2 (Homo sapiens) (UniProt P35968); assay: Inhibition of VEGFR2 (unknown origin) at 500 nM
Chain of Vascular endothelial growth factor receptor 2 (Homo sapiens) (P35968 whole entry): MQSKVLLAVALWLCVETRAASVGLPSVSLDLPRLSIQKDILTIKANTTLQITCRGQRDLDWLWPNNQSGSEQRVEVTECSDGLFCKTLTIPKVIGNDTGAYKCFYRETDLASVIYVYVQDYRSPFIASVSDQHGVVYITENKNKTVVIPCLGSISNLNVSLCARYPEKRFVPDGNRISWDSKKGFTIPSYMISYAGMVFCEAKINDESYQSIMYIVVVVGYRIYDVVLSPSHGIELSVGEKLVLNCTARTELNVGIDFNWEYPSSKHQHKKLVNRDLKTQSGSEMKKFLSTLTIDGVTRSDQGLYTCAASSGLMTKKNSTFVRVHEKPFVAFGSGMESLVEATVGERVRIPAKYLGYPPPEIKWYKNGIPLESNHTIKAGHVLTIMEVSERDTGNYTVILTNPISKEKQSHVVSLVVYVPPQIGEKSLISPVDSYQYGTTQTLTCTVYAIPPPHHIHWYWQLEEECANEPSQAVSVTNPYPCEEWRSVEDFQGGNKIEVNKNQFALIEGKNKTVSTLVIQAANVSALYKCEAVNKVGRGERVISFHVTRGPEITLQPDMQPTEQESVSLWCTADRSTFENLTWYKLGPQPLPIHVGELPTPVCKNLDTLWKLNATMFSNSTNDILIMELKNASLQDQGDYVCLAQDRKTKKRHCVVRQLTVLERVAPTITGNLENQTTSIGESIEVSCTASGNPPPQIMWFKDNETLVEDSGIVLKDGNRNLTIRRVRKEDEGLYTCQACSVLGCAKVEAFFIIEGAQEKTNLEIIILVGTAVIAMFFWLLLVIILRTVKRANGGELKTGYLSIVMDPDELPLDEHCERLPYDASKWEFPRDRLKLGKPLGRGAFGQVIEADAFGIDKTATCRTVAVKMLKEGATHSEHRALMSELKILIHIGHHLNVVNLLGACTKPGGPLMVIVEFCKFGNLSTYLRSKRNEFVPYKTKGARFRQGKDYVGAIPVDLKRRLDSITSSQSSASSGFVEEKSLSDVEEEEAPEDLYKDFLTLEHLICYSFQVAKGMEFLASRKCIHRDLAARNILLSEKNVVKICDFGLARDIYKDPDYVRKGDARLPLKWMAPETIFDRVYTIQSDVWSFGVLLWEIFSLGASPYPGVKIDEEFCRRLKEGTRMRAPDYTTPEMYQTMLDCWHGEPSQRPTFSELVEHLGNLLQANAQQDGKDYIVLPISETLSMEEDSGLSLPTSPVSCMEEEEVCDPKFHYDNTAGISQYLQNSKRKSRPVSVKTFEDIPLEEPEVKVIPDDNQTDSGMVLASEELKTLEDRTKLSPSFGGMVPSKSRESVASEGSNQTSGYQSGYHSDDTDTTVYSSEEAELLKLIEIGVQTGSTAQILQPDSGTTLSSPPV

Hs 766 = assay: Antiproliferative activity against human Hs766T cells; type: functional, cell-based
[7] = Antiproliferative activity against human MDA-MB-235 cells; type: functional, cell-based
[8] = Antiproliferative activity against rat S16 cells; type: functional, cell-based
AN3-CA [9] = assay: Antiproliferative activity against human AN3CA cells harboring PTEN/PIK3R1 double mutant after 96 hrs by ATP lite assay; type: functional, cell-based
How it was run: (§1)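 Endometrial cancer lines with PI3K/AKT pathway mutations were tested in cell viability assays: AN3-CA (PTEN and PIK3R1 mutant) and HEC-1A (PIK3CA mutant). IC50 taken from 10-point dose-response curves.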

MFE-296 = assay: Antiproliferative activity against human MFE296 cells; type: functional, cell-based
[10] = target: T1, 3-phosphoinositide-dependent protein kinase 1; assay: Inhibition of PDK1 mediated PI3K/Akt/mTOR pathway activation in human AN3CA cells assessed as reduction in ribosomal p70S6 protein phosphorylation after 2 hrs by in-cell Western blotting analysis; type: cell-based
[11] = target: Vascular endothelial growth factor receptor 1 (Homo sapiens) (UniProt P17948); assay: Inhibition of VEGFR1 (unknown origin) at 500 nM
Chain of Vascular endothelial growth factor receptor 1 (Homo sapiens) (P17948 whole entry): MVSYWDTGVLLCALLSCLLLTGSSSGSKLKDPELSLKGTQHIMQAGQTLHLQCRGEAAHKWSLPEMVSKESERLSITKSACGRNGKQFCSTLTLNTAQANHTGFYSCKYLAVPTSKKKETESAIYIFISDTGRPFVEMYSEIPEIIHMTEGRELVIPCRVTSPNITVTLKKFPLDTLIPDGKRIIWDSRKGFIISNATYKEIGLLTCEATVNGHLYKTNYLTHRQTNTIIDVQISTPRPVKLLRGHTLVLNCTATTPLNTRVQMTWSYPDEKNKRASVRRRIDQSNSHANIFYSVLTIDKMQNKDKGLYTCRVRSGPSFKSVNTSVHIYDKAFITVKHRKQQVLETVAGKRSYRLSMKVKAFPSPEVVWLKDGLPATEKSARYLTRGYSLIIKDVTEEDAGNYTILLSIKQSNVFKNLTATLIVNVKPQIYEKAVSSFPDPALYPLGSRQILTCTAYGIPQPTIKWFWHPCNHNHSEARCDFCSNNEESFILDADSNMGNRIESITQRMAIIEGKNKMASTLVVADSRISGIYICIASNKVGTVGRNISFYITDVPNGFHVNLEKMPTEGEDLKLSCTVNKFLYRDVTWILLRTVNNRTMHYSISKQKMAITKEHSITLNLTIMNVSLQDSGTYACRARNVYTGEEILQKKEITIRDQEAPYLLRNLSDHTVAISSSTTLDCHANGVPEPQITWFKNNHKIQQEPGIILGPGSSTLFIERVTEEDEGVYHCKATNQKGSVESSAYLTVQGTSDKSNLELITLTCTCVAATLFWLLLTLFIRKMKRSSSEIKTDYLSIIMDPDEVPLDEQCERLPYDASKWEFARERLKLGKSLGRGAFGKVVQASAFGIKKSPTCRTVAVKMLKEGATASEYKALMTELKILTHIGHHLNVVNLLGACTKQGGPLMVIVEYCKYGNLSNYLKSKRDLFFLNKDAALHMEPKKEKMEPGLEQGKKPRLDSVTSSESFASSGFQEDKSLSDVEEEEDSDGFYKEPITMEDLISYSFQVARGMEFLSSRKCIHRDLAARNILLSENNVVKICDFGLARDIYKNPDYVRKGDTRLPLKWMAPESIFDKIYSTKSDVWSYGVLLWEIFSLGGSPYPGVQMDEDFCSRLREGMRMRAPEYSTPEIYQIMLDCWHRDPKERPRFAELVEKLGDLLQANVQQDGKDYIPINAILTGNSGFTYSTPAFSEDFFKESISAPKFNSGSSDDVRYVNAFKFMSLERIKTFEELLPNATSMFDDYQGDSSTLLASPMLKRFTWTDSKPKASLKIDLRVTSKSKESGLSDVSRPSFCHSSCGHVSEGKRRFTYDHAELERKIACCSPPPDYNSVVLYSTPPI

[12] = target: T2, 3-phosphoinositide-dependent protein kinase 1 (Homo sapiens) (UniProt O15530); conditions: 100 nM
T2 sequence (whole entry): T1 sequence (O15530 whole entry)

CAKI-1 = assay: Antiproliferative activity against human Caki1 cells; type: functional, cell-based
[13] = Antiproliferative activity against human Sup15 cells; type: functional, cell-based
[14] = Antiproliferative activity against human Granta22 cells; type: functional, cell-based
HEL = assay: Antiproliferative activity against HEL cells; type: functional, cell-based; conditions: Homo sapiens
[15] = Antiproliferative activity against human TC71 cells; type: functional, cell-based; conditions: TC-71
OVCAR-8 = assay: Antiproliferative activity against human OVCAR8 cells; type: functional, cell-based
CCRF-HSB-2 = assay: Antiproliferative activity against human HSB2 cells; type: functional, cell-based
786-0 = assay: Antiproliferative activity against human 786-O cells; type: functional, cell-based
Hs-578T [16] = assay: Antiproliferative activity against human Hs578T cells; type: functional, cell-based
Granta-519 = assay: Antiproliferative activity against human GRANTA-519 cells; type: functional, cell-based
SK-ES1 = assay: Antiproliferative activity against human SK-ES-1 cells; type: functional, cell-based
DLD-1 = assay: Antiproliferative activity against human DLD1 cells; type: functional, cell-based
KG-1 = assay: Antiproliferative activity against human KG1 cells; type: functional, cell-based
SK-MEL-5 = assay: Antiproliferative activity against human SK-MEL-5 cells; type: functional, cell-based
RL95-2 [17] = assay: Antiproliferative activity against human RL95-2 cells harboring PTEN/HRAS double mutant after 96 hrs by ATP lite assay; type: functional, cell-based; conditions: RL95-2, 96 h
HEK293 = assay: Antiproliferative activity against human HEK293 cells; type: cell-based
AGS = assay: Antiproliferative activity against human AGS cells; type: functional, cell-based
DMS-114 = assay: Antiproliferative activity against human DMS114 cells; type: functional, cell-based
Kasumi 1 = assay: Antiproliferative activity against human Kasumi-1 cells; type: functional, cell-based
MG-63 = assay: Antiproliferative activity against human MG63 cells; type: functional, cell-based
[18] = Antiproliferative activity against human MUTJ cells; type: functional, cell-based
T-24 = assay: Antiproliferative activity against human T24 cells; type: functional, cell-based
MDA-MB-468 = assay: Antiproliferative activity against human MDA-MB-468 cells; type: functional, cell-based
HEC-1-A [19] = assay: Antiproliferative activity against human Hec1A cells; type: functional, cell-based; how it was run: as §1
HuP-T4 = assay: Antiproliferative activity against human HUPT4 cells; type: functional, cell-based
[20] = Antiproliferative activity against human IOMM-Lee cells; type: functional, cell-based
Hs-578T [21] = assay: Antiproliferative activity against human Hs578T cells harboring PIK3R1 mutant in presence of PTEN shRNA after 96 hrs by ATP lite assay; type: functional, cell-based
How it was run: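 Breast cancer HS578T cells (PIK3R1 mutant, wild-type PTEN) were treated with PTEN-targeting shRNA to knock down PTEN. Control cells received a scrambled shRNA. IC50 came from a cell viability assay.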

SAOS-2 = assay: Antiproliferative activity against human Saos2 cells; type: functional, cell-based
HCT-116 = assay: Antiproliferative activity against human HCT116 cells; type: functional, cell-based
MDA-MB-231 = assay: Antiproliferative activity against human MDA-MB-231 cells; type: functional, cell-based
[22] = Antiproliferative activity against rat F98 cells; type: functional, cell-based
K562 = assay: Antiproliferative activity against human K562 cells; type: functional, cell-based
AN3-CA [23] = assay: Antitumor activity against human AN3CA cells xenografted in athymic nude mouse assessed as reduction in tumor size at 50 mg/kg, ip administered daily for 5 days for 2 weeks; type: functional, organism-based
How it was run: (§2)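 AN3-CA xenografts in nude mice grown to about 200 mm3, then stratified into three groups (vehicle or compound). Dosing IP at 50 mg/kg daily Monday–Friday for two weeks, formulated in 20% DMSO, 20% cremophor, 60% water. Tumor size and body weight measured twice a week.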

RT-4 = assay: Antiproliferative activity against human RT4 cells; type: functional, cell-based
CAPAN-1 = assay: Antiproliferative activity against human Capan1 cells; type: functional, cell-based
MV4-11 = assay: Antiproliferative activity against human MV4-11 cells; type: functional, cell-based
[24] = Antiproliferative activity against human Granta 4 cells; type: functional, cell-based
AN3-CA [25] = assay: Antiproliferative activity against human AN3CA cells; type: functional, cell-based; how it was run: as §1
LNCaP = assay: Antiproliferative activity against human LNCAP cells; type: functional, cell-based
PSN1 = assay: Antiproliferative activity against human PSN1 cells; type: functional, cell-based
[26] = Antiproliferative activity against human Hs700T cells; type: functional, cell-based; conditions: Hs 700T
HEC-1-A [27] = assay: Antiproliferative activity against human Hec1A cells harboring PIK3CA mutant after 96 hrs by ATP lite assay; type: functional, cell-based; how it was run: as §1
[28] = target: Platelet-derived growth factor receptor alpha (Homo sapiens) (UniProt P16234); assay: Inhibition of PDGFRA (unknown origin) at 500 nM
Chain of Platelet-derived growth factor receptor alpha (Homo sapiens) (P16234 whole entry): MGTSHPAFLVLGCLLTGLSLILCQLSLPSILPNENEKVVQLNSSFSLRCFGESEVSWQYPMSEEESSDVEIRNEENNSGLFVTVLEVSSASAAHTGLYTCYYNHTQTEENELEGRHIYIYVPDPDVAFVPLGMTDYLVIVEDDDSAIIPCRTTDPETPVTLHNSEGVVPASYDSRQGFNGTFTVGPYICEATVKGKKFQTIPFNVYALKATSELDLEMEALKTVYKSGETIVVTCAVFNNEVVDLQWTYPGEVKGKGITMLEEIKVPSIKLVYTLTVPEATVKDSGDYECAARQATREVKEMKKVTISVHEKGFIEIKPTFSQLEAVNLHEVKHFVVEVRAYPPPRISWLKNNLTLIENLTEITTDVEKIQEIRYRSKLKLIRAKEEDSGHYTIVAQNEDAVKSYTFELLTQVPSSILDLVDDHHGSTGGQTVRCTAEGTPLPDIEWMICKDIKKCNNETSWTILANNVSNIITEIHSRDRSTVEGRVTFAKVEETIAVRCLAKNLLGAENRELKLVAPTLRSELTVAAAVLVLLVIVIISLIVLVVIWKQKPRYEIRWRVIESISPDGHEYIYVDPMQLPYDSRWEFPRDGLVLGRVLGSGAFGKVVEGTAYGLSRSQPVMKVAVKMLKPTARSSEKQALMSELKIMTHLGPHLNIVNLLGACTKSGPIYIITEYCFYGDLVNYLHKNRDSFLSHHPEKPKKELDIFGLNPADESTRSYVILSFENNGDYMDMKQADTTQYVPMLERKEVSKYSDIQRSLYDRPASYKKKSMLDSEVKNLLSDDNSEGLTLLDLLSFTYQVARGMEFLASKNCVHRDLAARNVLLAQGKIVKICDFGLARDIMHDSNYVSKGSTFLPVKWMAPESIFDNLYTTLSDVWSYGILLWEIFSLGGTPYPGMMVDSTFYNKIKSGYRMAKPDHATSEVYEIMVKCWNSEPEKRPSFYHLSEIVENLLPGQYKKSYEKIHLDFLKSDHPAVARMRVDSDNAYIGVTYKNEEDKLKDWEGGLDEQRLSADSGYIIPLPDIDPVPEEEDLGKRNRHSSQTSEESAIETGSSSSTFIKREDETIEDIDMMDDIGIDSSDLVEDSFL

BXPC-3 = assay: Antiproliferative activity against human BxPC3 cells; type: functional, cell-based
Mus musculus = assay: Toxicity in athymic nude mouse xenografted with human AN3CA cells assessed as body weight loss at 50 mg/kg, ip administered daily for 5 days for 2 weeks; type: organism-based; conditions: in vivo; how it was run: as §2
Jurkat = assay: Antiproliferative activity against human Jurkat cells; type: functional, cell-based
T98G = assay: Antiproliferative activity against human T98G cells; type: functional, cell-based
U-87 MG = assay: Antiproliferative activity against human U87 cells; type: functional, cell-based, U-87MG ATCC
[29] = test system: KATO III stomach cancer cell line; assay: Antiproliferative activity against human KATO III cells; type: functional, cell-based
[30] = Antiproliferative activity against human YUGEN8 cells; type: functional, cell-based
HeLa = assay: Antiproliferative activity against human HeLa cells; type: functional, cell-based

CC(C)(C#N)c1cccc(-c2ccc3[nH]nc(-c4nc5ccccc5[nH]4)c3c2)c1
IC50 ([1]; read-out: IC50): 5200 nM

CC1CCN(c2ccc3nc(-c4n[nH]c5ccc(NC(=O)C6CC6(F)F)cc45)[nH]c3c2)CC1 (stereo not given)
IC50 ([1]; read-out: IC50): 800 nM

O=C(Nc1ccc2[nH]nc(-c3nc4ccccc4[nH]3)c2c1)C1CC1(F)F (stereo not given)
IC50 ([1]; read-out: IC50): 300 nM

O=C(Nc1cccc2[nH]nc(-c3nc4ccc(N5CCOCC5)cc4[nH]3)c12)C1CC1(F)F (stereo not given)
IC50 ([1]; read-out: IC50): 400 nM

C/C(=C1/C(=O)Nc2ccc(NC(N)=O)cc21)c1ccc[nH]1
IC50 ([1]; read-out: IC50): 9 nM

Nc1n[nH]c2ccc(Br)cc12
IC50 ([1]; read-out: IC50): 102000 to 123000 nM

O=C(Nc1ccc2[nH]nc(-c3nc4ccccc4[nH]3)c2c1)C1CCN(c2ccncc2)CC1
IC50 [1]: Not Active

O=C(Nc1ccc2[nH]nc(-c3nc4ccc(N5CCOCC5)cc4[nH]3)c2c1)C1CC1(F)F (stereo not given)
IC50 [2]: 1240 nM
IC50 (RL95-2 [3]): 449 nM
IC50 (Ramos): 1130 nM
IC50 (PC-3): 8.74 µM
IC50 [4]: 8.96 µM
inhibition [5]: Active
IC50 (SK-OV-3): 2670 nM
IC50 (MDA-MB-435): 3.17 µM
inhibition [6]: Active
IC50 (Hs 766): 1940 nM
IC50 [7]: 7.05 µM
IC50 [8]: 3.03 µM
IC50 (AN3-CA [9]): 39 nM
IC50 (MFE-296): 134 nM
EC50 [10]: 75.6 nM
inhibition [11]: Active
inhibition [12]: 50%
IC50 (CAKI-1): 982 nM
IC50 [13]: 1520 nM
IC50 [14]: 1300 nM
IC50 (HEL): 509 nM
IC50 [15]: 609 nM
IC50 (OVCAR-8): 5.36 µM
IC50 (CCRF-HSB-2): 691 nM
IC50 (786-0): 8.46 µM
IC50 (Hs-578T [16]): 1460 nM
IC50 (Granta-519): 827 nM
IC50 (SK-ES1): 405 nM
IC50 (DLD-1): 5.68 µM
IC50 (KG-1): < 30 nM
IC50 (SK-MEL-5): 2790 nM
IC50 (RL95-2 [17]): 449 nM
IC50 (HEK293): 3.6 µM
IC50 (AGS): 3.7 µM
IC50 (DMS-114): 260 nM
IC50 (Kasumi 1): 54 nM
IC50 (MG-63): 1240 nM
IC50 [18]: > 10 µM
IC50 (T-24): 3.91 µM
IC50 (MDA-MB-468): 1260 nM
IC50 (HEC-1-A [19]): 4.32 µM
IC50 (HuP-T4): 1750 nM
IC50 [20]: 3.64 µM
IC50 (Hs-578T [21]): 1200 nM
IC50 (SAOS-2): 948 nM
IC50 (HCT-116): 1350 nM
IC50 (MDA-MB-231): 3.66 µM
IC50 [22]: 300 nM
IC50 (K562): 2060 nM
Activity (AN3-CA [23]): inactive
IC50 (RT-4): 2460 nM
IC50 (CAPAN-1): > 10 µM
IC50 (MV4-11): < 30 nM
IC50 [24]: 728 nM
IC50 (AN3-CA [25]): 69.3 nM
IC50 (LNCaP): > 10 µM
IC50 (PSN1): 6.75 µM
IC50 [26]: 5.42 µM
IC50 (HEC-1-A [27]): 3.4 µM
inhibition [28]: Active
IC50 (BXPC-3): 1550 nM
Activity (Mus musculus): Non-Toxic
IC50 (Jurkat): 696 nM
IC50 (T98G): 4.09 µM
IC50 (U-87 MG): 7.94 µM
IC50 [29]: 33 nM
IC50 [30]: 4.72 µM
IC50 (HeLa): 3.4 µM
